The values below come from ChEMBL document CHEMBL4513216, “Probing the Open Global Health Chemical Diversity Library for Multistage-Active Starting Points for Next-Generation Antimalarials” (ACS Infect Dis, 2020).

The structures appear in SMILES notation.

This data set can be described thus: Toxicity liver stage against HepG2, at 10uM. Also on record: test concentration 10 uM, cell line HepG2-A16-CD81EGFP. The following applies: human, HepG2-A16-CD81EGFP cells; read-out: INHIBITION
Format: cell-based. Put shortly:
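Uninfected HepG2-A16-CD81EGFP cells, 3 × 10^3 per well, 1536-well, plated on prespotted compound at 10 μM final, parasite-free screening media added to match infected plates; puromycin 10 μM positive, DMSO 0.5% negative; run in parallel with 48 h PbLuc assay at 37 °C, 5% CO2; viability by CellTiter-Glo luminescence, normalized to controls.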
In the case of `COCC(=O)N[C@H]1C[C@@H](Cc2cc(CN3CCOCC3)on2)C1(C)C`, the cytotoxicity at 10 µM stood at 0.66%. The result for `O=C(Cc1cc(-c2ccc3c(c2)OCO3)on1)NC1CCCC1` reads -2.34%; that for `Cc1nnsc1C(=O)NCC1CCN(c2ccccn2)CC1`, 11.9%; that for `COCCCNC(=O)c1cn(C(C)C)cc2c(=O)[nH]nc1-2`, -4.45%. Next, `COCC(C)NC(=O)c1nnn(-c2ccc(F)cc2)n1` (stereo unspecified): -20.6%; `O=C(C1CCOCC1)N1CCC2(CCC(C(=O)N3CCCC3)O2)CC1` (stereo unspecified): 6.41%; `CCS(=O)(=O)N1CCCC2(CCCC(=O)N2C)C1` (stereo unspecified): 8.86%. For `CC(=O)N1C[C@H]2CN(CC3CC3)C(=O)[C@H]2C1`, the cytotoxicity at 10 µM stood at 6.32%. Next, `CN(C)C(=O)CN1CCC2(CC1)COC2`: 5.53%; `COCCO[C@@H]1CCN(c2cc(OC)ncn2)[C@H]1Cc1cnn(C)c1`: -142%. The result for `CCC(=O)N1CCC(c2ncc(C(=O)Nc3ccccc3)c(C)n2)C1` (stereo unspecified) reads 6.96%. Next, `CN(C)Cc1cccc(-c2cccnc2C(=O)NCc2ccccn2)c1`: 5.39%; `COc1cc(CCC(=O)N2CCC(c3cncc(C)n3)CC2)on1`: 4.46%.

For the compound `Cc1cc(C)n(C2CCN(S(=O)(=O)N3CCOCC3)CC2)n1`, the cytotoxicity at 10 µM came to 3.88%. Next, `O=C(O)c1ccc(=O)n(CC(c2ccc(F)cc2)N2CCCCCC2)c1` (stereo unspecified): 1.31%; `CNC(=O)C1(CCCc2ccccn2)CN(Cc2coc(C)n2)C1`: 8.62%; `O=C(O)c1ccccc1-n1cnc(CN2CCCCCC2)c1`: -8.94%. Next, `CCCn1cc(C(=O)NCc2nnc(-c3ccc(C)nc3)o2)c(C)n1`: -0.277%; `Cn1ccc(C(=O)N2CCCC(c3cc4cccnc4c(O)n3)C2)n1` (stereo unspecified): 4.53%; `COc1ccc2[nH]cc(C(=O)N3C[C@@H](O)[C@H](NS(C)(=O)=O)C3)c2c1`: -9.26%. The result for `Cc1cccc(N2CCOC(C(=O)O)C2)c1` (stereo unspecified) reads -8.89%; that for `CN(C)[C@@H]1CN(C(=O)c2ccc3ccccc3n2)C[C@H]1O`, -22.5%; that for `CNc1cncc(C2CCCN2S(=O)(=O)c2cccc(F)c2)n1` (stereo unspecified), -15.3%. In the case of `O=C(CN1CCCC1)N1CCCC(c2cc(=O)n3c(n2)CCCCC3)C1` (stereo unspecified), the cytotoxicity at 10 µM is -13.7%. Next, `CN1CCN(c2ncc(-c3cnccn3)c([C@H]3CCCO3)n2)CC1`: -20%; `Cc1cc2c(=O)n3c(nc2s1)CCN(C(=O)c1cn(C)nc1C)CC3`: -22.6%; `O=C(Cn1cccnc1=O)NC(Cc1ccsc1)c1cccnc1` (stereo unspecified): -25.7%.

As to `CCc1cnc(CNC(=O)NC2CC(C)(C)OC2(C)C)s1` (stereo unspecified), the cytotoxicity at 10 µM worked out at 10.3%.

With `CCCn1nc2c(cc1=O)CN(CC1CCCCO1)CC2` (stereo unspecified), the cytotoxicity at 10 µM was found to be 12.5%. Next, `CN(C)C(=O)c1ccc(-c2cscn2)cc1`: 1.53%. Regarding `Cc1nc(CN2CCN(c3cncc(Cl)n3)CC2)no1`, the cytotoxicity at 10 µM stood at 6.45%.

Regarding `Cc1noc(C)c1Cc1nc(C2CC2)no1`, the cytotoxicity at 10 µM was 5.42%. The result for `CN(Cc1ccc(F)c2cccnc12)C1CCS(=O)(=O)C1` (stereo unspecified) reads 5.93%. In the case of `CCOc1ccc(Cl)c(C(=O)NC(C)C(N)=O)n1` (stereo unspecified), the cytotoxicity at 10 µM was found to be 7.53%. Next, `CC(C)N(C)S(=O)(=O)N(Cc1cccs1)Cc1cccs1`: -45.2%; `CN(Cc1c(F)cccc1Cl)C(=O)c1cnn(CCN2CCOCC2)c1`: -4.2%; `Cc1nn(C)c(Cl)c1C1CCCN1CC(=O)NC1CCCCC1` (stereo unspecified): 7.09%. The result for `COCCCS(=O)(=O)N1CCN(c2cccc(O)c2)CC1` reads 4.42%; that for `CN(Cc1cnn(C)c1)C1CCCN(Cc2noc(C3CC3)n2)C1` (stereo unspecified), -8.44%. The result for `COCCOc1nc(-c2ccccc2Cl)no1` reads 9.4%; that for `COc1c(C2CCCN2C(=O)c2sccc2C#N)c(C)nn1C` (stereo unspecified), 3.33%.

As to `CCNC(=O)CCC(=O)N1CCC(Oc2cc(C)ccc2C)CC1`, the cytotoxicity at 10 µM is -4.59%.

As to `Cc1c(C(=O)N2CCSCC2)sc2nc(C(F)(F)F)ccc12`, the cytotoxicity at 10 µM is -8.58%. Next, `CCN(C)C(=O)Nc1cc(F)c(OC)cc1F`: -10.4%; `Cc1ccc(C)c(NC(=O)Cn2nc(C)c(C#N)c2N)c1`: -4.57%. With `CCc1noc(CC)c1CC(=O)N1CCCC(N2CCCCC2)C1` (stereo unspecified), the cytotoxicity at 10 µM is -15.3%. The result for `Cc1nc(CNC(C(=O)N2CCOCC2)C(C)C)no1` (stereo unspecified) reads 5.76%; that for `CCC(C)CNCC1(S(C)(=O)=O)CCOCC1` (stereo unspecified), -11.4%; that for `CC(NCC(=O)N1CCc2sccc2C1)c1ccccc1F` (stereo unspecified), 1.8%.

Turning to `CN1CCC(NCC(O)c2cccc(OCc3ccccc3)c2)CC1` (stereo unspecified), the cytotoxicity at 10 µM was -11.7%. The result for `Cc1ccc(C(=O)N(C)Cc2cscn2)c(=O)[nH]1` reads -7.69%. The result for `Cc1cc(CN2CC[C@H]3OCC[C@@]3(C(=O)N3CCOCC3)C2)no1` reads 7.93%; that for `Cn1nccc1-c1cnc2n1CCC21CCN(C(=O)C2(C)CC2)CC1`, -123%. The result for `CS(=O)(=O)NC[C@]12COC[C@H]1CN(C(=O)C1CCSCC1)C2` reads -112%; that for `CN1C(=O)CC(c2cnn(C)c2)C12CCN(C(=O)c1ccno1)CC2` (stereo unspecified), -74.1%; that for `Cc1cccc(N2CC3(CCN(C(=O)NC(C)C)C3)CC2=O)c1` (stereo unspecified), -3.7%. On to `CCCN(Cc1cccnc1)C(=O)C1CCNC1` (stereo unspecified), for which the cytotoxicity at 10 µM came out at 8.97%. For `COCCN(C)Cc1cn(C)nc1-c1ccc2c(c1)OCCO2`, the cytotoxicity at 10 µM is -0.65%.

Turning to `CC(C)[C@H]1CN(CC2CCC2)C[C@@H]1NC(=O)c1ccc(=O)[nH]c1`, the cytotoxicity at 10 µM is -7.85%. Consider `COCCCC1(C(=O)O)CCCN(Cc2ccccc2C)C1` (stereo unspecified), for which the cytotoxicity at 10 µM was -4.58%. As to `Cc1nc(N(C)C)nc(-c2cccc(-c3ccn(CCCO)n3)c2)c1C`, the cytotoxicity at 10 µM is -6.51%.

For the compound `CN(CCCN1CCCCCC1)C(=O)c1ccccc1NCC(=O)O`, the cytotoxicity at 10 µM was -4.84%. In the case of `O=c1c2cccnc2ccn1Cc1nccn1C1CC1`, the cytotoxicity at 10 µM is -4.87%. The result for `CC(C)c1cc(C(=O)NCCN2CCCCC2CO)on1` (stereo unspecified) reads 2.07%. Next, `Cc1cccnc1[C@H](C)NC(=O)c1cccc(CC2CCNCC2)c1`: -5.22%. The result for `Cc1ccsc1[C@@H]1CCN(C(=O)CCc2cc(O)no2)C[C@H]1O` reads -4.73%; that for `CCc1nn(C)c(Cl)c1CN1CCCC2(C1)CN(C)C(=O)O2` (stereo unspecified), 5.44%; that for `COc1cccc(OCc2cc(C(=O)NC[C@@H]3CCCN3)n[nH]2)c1`, 0.732%.

On to `CCOc1ccc(C(=O)CCC(=O)NCCc2nncn2CC)cc1C`, for which the cytotoxicity at 10 µM was -10.7%. For the compound `CCc1nc(C)sc1CN1C[C@@H](C)[C@@](C)(O)C1`, the cytotoxicity at 10 µM is -1.47%. Consider `CN(Cc1ccccc1)C(=O)CCN1CCC2(CC1)[C@H](O)C[C@@H]2O`, for which the cytotoxicity at 10 µM is -7.55%. Next, `O=C(COc1cccnc1)NCc1nncn1C1CCCCC1`: 3.46%; `CCCOC(C)C(=O)NCc1cc2n(n1)CCCN(C1CCCCC1)C2` (stereo unspecified): 2.5%; `CCC(Cn1ccnc1)n1cnc2c(C)csc2c1=O` (stereo unspecified): -4.34%. Next, `COCc1nc2ncc3c(=O)n(-c4ccc(OC)cc4)ccc3n2n1`: 8.1%; `COCCOC1CCN(C(C(=O)O)c2ccc3c(c2)OCO3)CC1` (stereo unspecified): 9.07%; `CC(C)c1nn(C)c(N(C)C)c1CNCc1cccnc1N(C)C`: -8.66%. The result for `CNC(=O)CCCNCc1c(C)nn(C)c1N(C)C` reads -8.18%; that for `Cc1cc(C(=O)NCc2ccnc(N3CCN(C)CC3)c2)c(C)s1`, -10.7%. Consider `CCC1CCCN(C(=O)Cc2csc(-c3ncccn3)n2)C1` (stereo unspecified), for which the cytotoxicity at 10 µM was -5.15%. As for `COc1ccc(OC)c(C(O)CN2CC(n3cccn3)C2)c1` (stereo unspecified), the cytotoxicity at 10 µM was -8.42%. Next, `NC(=O)c1ccc(S(=O)(=O)NC2CCN(Cc3ccccc3)C2=O)cc1` (stereo unspecified): -9.96%. Turning to `CC(=O)N1CC2(CCNCC2)c2cc(Cl)ccc21`, the cytotoxicity at 10 µM is -0.655%. Next, `c1ccc(CN2CC[C@@H]3O[C@H](COCc4ccncc4)CC[C@@H]32)nc1`: 3.5%; `O=C(c1ccncc1F)N1C[C@@H]2OCCN(CC3CC3)[C@@H]2C1`: -141%; `Cc1ncsc1CN1C[C@@H]2COC[C@]2(CNC(=O)c2ccco2)C1`: -73.8%. The result for `COCCN1C2(CCN(Cc3nccs3)C2)c2ccccc2S1(=O)=O` (stereo unspecified) reads -65.7%; that for `Cc1ccc(C(=O)N2Cc3c(CN(C)C)nn(C)c3C2)cc1C`, 1.77%; that for `CN(C)C(=O)CN1CC[C@@H]2O[C@@H](COCc3cccnc3)CC[C@@H]21`, -67.2%. The result for `CNC(=O)CN1CCCC12CCN(C(=O)c1cccc(F)c1)CC2` reads 6.62%; that for `COCC1CC2(CCN(Cc3ccco3)CC2)CN1C(C)C` (stereo unspecified), 0.0448%. On to `CCN1CC[C@@]2(C(=O)N3CCOCC3)CCN(C(=O)C(C)C)CC[C@@H]12`, for which the cytotoxicity at 10 µM was -11.5%. Next, `COc1ccc(OC)c(CN2CCc3nc4ccsc4c(=O)n3CC2)c1`: 43.5%; `Cc1nc(CN2CCO[C@H]3[C@@H](OCc4cccnc4)CC[C@@H]32)cs1`: -0.587%. The result for `O=C1C[C@H]2[C@@H](CCN2Cc2ccccn2)N1CCN1CCOCC1` reads -1.45%. Next, `CN(C)C(c1ccccn1)C1CCC(CNC(=O)C2CCCC2)CC1` (stereo unspecified): 10.5%.
